Data taken from ChEMBL document CHEMBL5108081, “Development of an N-Terminal BRD4 Bromodomain-Targeted Degrader” (ACS Med Chem Lett, 2022).
Each block holds one compound with its values, some of them ahead of it. Activity calls are given as the source filed them. No cut-off for these calls is given here.

How the values were obtained:
Homo sapiens [1] = species: Homo sapiens; experiment: Ratio IC50 for inhibition of BRD3-BD1 (unknown origin) over inhibition of His9-tagged BRD4-BD1 (unknown origin)
Homo sapiens [2] = species: Homo sapiens; experiment: Ratio IC50 for inhibition of BRD3-BD2 (unknown origin) over inhibition of His9-tagged BRD4-BD1 (unknown origin)
Homo sapiens [3] = species: Homo sapiens; experiment: Ratio IC50 for inhibition of BRD2-BD2 (unknown origin) over inhibition of His9-tagged BRD4-BD1 (unknown origin)
Homo sapiens [4] = species: Homo sapiens; experiment: Ratio IC50 for inhibition of BRD4-BD2 (unknown origin) over inhibition of His9-tagged BRD4-BD1 (unknown origin)
Homo sapiens [5] = species: Homo sapiens; experiment: Ratio IC50 for inhibition of BRD2-BD1 (unknown origin) over inhibition of His9-tagged BRD4-BD1 (unknown origin)
[6] = molecular target: T1, Bromodomain-containing protein 3 (Homo sapiens, UniProt Q15059); experiment: Inhibition of BRD3-BD2 (unknown origin) measured by AlphaScreen assay
Summary of the method: (§1)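 Commercial AlphaScreen displacement assay run by an outside service on a panel of BET bromodomains. Values are the means of duplicate experiments.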

[7] = molecular target: T2, Bromodomain-containing protein 2 (Homo sapiens, UniProt P25440); experiment: Inhibition of BRD2-BD1 (unknown origin) measured by AlphaScreen assay; summary of the method: as §1
[8] = molecular target: T1, Bromodomain-containing protein 3; experiment: Inhibition of BRD3-BD1 (unknown origin) measured by AlphaScreen assay; summary of the method: as §1
[9] = molecular target: T2, Bromodomain-containing protein 2; experiment: Inhibition of BRD2-BD2 (unknown origin) measured by AlphaScreen assay; summary of the method: as §1
[10] = molecular target: T3, Protein cereblon/Bromodomain-containing protein 4 (Homo sapiens, UniProt O60885+Q96SW2); experiment: Binding affinity to GST-tagged CRBN/6xHis-tagged BRD4-BD1 (unknown origin) assessed as induction of dimerization of CRBN/BRD4-BD1 at 4.6 nM measured by TR-FRET assay; format: protein assay
[11] = molecular target: T3, Protein cereblon/Bromodomain-containing protein 4; experiment: Protac activity at CRBN/BRD4-BD1 in human MM1.S cells assessed as induction of BRD4-BD1 degradation measured at 1 uM in presence of 0.01 to 1 uM iBET-BD2 measured by Western blot analysis; format: cell-based
Summary of the method: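 Rescue experiment in MM.1S cells: the degrader was co-treated with a pan-BD1 inhibitor, the proteasome inhibitor MG132, the neddylation inhibitor MLN4924 or the pan-BD2 inhibitor iBET-BD2. BRD4 was then read by western blot against an untreated control on the same gel.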

[12] = molecular target: T3, Protein cereblon/Bromodomain-containing protein 4; experiment: Binding affinity to GST-tagged CRBN/6xHis-tagged BRD4-BD1 (unknown origin) assessed as ternary complex formation measured by TR-FRET assay; format: protein assay
MM1.S = experiment: Cytotoxicity against human MM1.S cells assessed as downregulation of cMyc expression; format: toxicity, cell-based
[13] = molecular target: T3, Protein cereblon/Bromodomain-containing protein 4; experiment: Protac activity at CRBN/BRD4-BD1 in human MM1.S cells assessed as induction of BRD4-BD1 degradation measured after 24 hrs by western blot analysis; format: cell-based
Summary of the method: (§2)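 MM.1S cells were treated for 24 h, and BRD4 was probed by western blot. Band densitometry was quantified from three biological replicate blots.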

[14] = molecular target: T3, Protein cereblon/Bromodomain-containing protein 4; experiment: Protac activity at CRBN/BRD4-BD1 in human MM1.S cells assessed as induction of BRD4-BD1 degradation measured after 24 hrs by western blot analysis relative to control; format: cell-based; summary of the method: as §2
[15] = molecular target: T3, Protein cereblon/Bromodomain-containing protein 4; experiment: Protac activity at CRBN/BRD4-BD1 in human MM1.S cells assessed as induction of BRD4-BD1 degradation measured at 5 uM after 8 hrs by western blot analysis; format: cell-based
Summary of the method: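 Time-course study in MM.1S cells with BRD4 levels followed by western blot at successive time points. BRD2, BRD3 and cMyc were also probed.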

[16] = molecular target: T3, Protein cereblon/Bromodomain-containing protein 4; experiment: Protac activity at Halo-tagged CRBN/BRD4-BD1-NanoLuc fusion protein expressed in human HEK293T cells assessed as induction of BRD4-BD1 degradation at 0.2 uM measured by NanoBRET assay; format: cell-based
[17] = molecular target: T3, Protein cereblon/Bromodomain-containing protein 4; experiment: Binding affinity to GST-tagged CRBN/6xHis-tagged BRD4-BD2 (unknown origin) assessed as induction of dimerization of CRBN/BRD4-BD2 measured by TR-FRET assay; format: protein assay
[18] = molecular target: T3, Protein cereblon/Bromodomain-containing protein 4; experiment: Binding affinity to GST-tagged CRBN/6xHis-tagged BRD4-BD1 (unknown origin) assessed as induction of dimerization of CRBN/BRD4-BD1 measured by TR-FRET assay; format: protein assay

T3 sequence (Q96SW2 whole entry, looked up, other chains not shown): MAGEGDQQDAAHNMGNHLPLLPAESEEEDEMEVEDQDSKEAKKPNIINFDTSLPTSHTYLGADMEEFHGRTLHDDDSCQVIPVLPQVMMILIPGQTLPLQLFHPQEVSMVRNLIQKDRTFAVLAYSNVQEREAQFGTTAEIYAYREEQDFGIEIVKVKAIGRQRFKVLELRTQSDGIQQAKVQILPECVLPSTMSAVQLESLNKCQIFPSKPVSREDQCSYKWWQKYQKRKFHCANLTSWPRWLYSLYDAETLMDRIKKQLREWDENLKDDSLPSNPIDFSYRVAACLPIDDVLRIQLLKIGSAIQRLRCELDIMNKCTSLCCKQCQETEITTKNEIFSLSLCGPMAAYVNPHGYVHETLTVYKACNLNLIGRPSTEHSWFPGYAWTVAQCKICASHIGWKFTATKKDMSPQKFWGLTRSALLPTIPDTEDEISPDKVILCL
T1 sequence (Q15059 whole entry): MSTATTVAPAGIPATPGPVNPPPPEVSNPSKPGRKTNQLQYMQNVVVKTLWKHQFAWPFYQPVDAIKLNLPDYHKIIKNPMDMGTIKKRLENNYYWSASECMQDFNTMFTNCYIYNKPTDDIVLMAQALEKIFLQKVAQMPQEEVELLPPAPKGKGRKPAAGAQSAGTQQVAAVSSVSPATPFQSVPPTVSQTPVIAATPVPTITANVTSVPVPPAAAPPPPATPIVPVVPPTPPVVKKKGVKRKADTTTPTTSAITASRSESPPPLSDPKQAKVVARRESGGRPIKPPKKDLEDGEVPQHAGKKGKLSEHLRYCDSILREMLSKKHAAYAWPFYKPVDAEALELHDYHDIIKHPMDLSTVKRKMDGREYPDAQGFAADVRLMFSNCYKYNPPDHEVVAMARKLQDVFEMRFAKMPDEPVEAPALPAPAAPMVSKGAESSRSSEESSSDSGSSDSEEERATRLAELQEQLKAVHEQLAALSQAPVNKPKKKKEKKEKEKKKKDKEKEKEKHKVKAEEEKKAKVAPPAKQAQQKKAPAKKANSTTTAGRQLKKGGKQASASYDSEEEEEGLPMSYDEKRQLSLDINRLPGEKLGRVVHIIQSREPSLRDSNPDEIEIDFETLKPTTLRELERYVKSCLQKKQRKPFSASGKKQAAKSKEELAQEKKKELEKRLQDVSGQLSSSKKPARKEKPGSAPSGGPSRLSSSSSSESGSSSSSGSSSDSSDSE
T2 sequence (P25440 whole entry): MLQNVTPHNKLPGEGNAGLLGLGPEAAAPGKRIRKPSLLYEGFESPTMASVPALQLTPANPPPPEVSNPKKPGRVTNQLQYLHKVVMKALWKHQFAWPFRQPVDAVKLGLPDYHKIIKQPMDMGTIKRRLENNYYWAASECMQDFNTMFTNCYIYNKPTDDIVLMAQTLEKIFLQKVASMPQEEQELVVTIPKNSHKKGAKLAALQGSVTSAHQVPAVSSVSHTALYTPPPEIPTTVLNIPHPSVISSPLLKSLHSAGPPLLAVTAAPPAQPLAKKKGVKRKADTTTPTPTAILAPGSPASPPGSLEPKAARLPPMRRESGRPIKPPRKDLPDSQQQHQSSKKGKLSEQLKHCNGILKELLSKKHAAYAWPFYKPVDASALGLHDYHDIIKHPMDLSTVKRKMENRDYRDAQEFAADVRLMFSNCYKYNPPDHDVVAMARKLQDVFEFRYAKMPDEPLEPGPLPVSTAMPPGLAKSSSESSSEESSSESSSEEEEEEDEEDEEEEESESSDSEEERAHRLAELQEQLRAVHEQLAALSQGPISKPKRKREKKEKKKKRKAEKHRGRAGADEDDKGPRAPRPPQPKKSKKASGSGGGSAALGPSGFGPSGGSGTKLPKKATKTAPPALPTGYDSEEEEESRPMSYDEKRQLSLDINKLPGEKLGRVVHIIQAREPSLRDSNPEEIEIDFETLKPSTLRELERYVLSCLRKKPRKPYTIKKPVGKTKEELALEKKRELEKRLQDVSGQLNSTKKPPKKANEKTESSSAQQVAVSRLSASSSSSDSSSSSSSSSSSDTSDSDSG

- Ratio IC50 (Homo sapiens [1]): 9
- Ratio IC50 (Homo sapiens [2]): 9
- Ratio IC50 (Homo sapiens [3]): 9
- Ratio IC50 (Homo sapiens [4]): 9
- Ratio IC50 (Homo sapiens [5]): 9
Compound: Cc1cc(C)cc(Nc2nccc(-c3c(-c4ccc(C(F)(F)F)cc4)ncn3C3CCN(CCN)CC3)n2)c1

- Ratio IC50 (Homo sapiens [1]): 6
- Ratio IC50 (Homo sapiens [2]): 6
- Ratio IC50 (Homo sapiens [3]): 6
Compound: Cc1cc(C)cc(Nc2nccc(-c3c(-c4ccc(F)cc4)ncn3C3CCNCC3)n2)c1

- IC50 [6]: 75000 nM
- IC50 [7]: 280 nM
- IC50 [8]: 1000 nM
- IC50 [9]: 7100 nM
Compound: Cc1ccc(C(C)C)cc1Oc1nccc(-c2c(-c3ccc(C(F)(F)F)cc3)ncn2C2CCNCC2)n1

- Activity [10]: Active
- Activity [11]: Active
- Activity [12]: Active
- DC50 [13]: 280 nM
- Activity [14]: 77%
- Activity [15]: Active
- Activity [16]: Active
Compound: Cc1ccc(C(C)C)cc1Oc1nccc(-c2c(-c3ccc(C(F)(F)F)cc3)ncn2C2CCN(CCOCCOCCNC(=O)COc3cccc4c3C(=O)N(C3CCC(=O)NC3=O)C4=O)CC2)n1 (configuration not stated)
- Activity (MM1.S): Non-Toxic

- Activity [17]: Active
- Activity [18]: Active
Compound: Cc1sc2c(c1C)C(c1ccc(Cl)cc1)=N[C@@H](CC(=O)NCCCCNC(=O)COc1cccc3c1C(=O)N(C1CCC(=O)NC1=O)C3=O)c1nnc(C)n1-2 (some centres not stated)
